From ChEMBL document CHEMBL1140034, “Conformationally constrained analogues of diacylglycerol. 30. An investigation of diacylglycerol-lactones containing heteroaryl groups reveals compounds with high selectivity for Ras guanyl nucleotide-releasing proteins” (J Med Chem, 2008)

How the values were obtained:
[1] = target: Protein kinase C alpha type (Homo sapiens, UniProt P17252); test: Displacement of [3H]PDBu from human recombinant PKCalpha expressed in Escherichia coli […] (DE3)
Summary of the method: (§1)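 Competition binding: displacement of bound [20-3H]phorbol 12,13-dibutyrate from recombinant PKC alpha or RasGRP3 measured in the presence of phosphatidylserine. IC50 obtained by fitting data points to the theoretical competition curve; Ki calculated from the corresponding IC50.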

[2] = Lipophilicity, SlogP of the compound; assay type: physicochemical; conditions: octanol/water
[3] = target: T1, Ras guanyl-releasing protein 3 (Homo sapiens, UniProt Q8IV61); test: Displacement of [3H]PDBu from RasGRP3 expressed in cells; assay type: cell-based; summary of the method: as §1
T1 sequence (Q8IV61 whole entry): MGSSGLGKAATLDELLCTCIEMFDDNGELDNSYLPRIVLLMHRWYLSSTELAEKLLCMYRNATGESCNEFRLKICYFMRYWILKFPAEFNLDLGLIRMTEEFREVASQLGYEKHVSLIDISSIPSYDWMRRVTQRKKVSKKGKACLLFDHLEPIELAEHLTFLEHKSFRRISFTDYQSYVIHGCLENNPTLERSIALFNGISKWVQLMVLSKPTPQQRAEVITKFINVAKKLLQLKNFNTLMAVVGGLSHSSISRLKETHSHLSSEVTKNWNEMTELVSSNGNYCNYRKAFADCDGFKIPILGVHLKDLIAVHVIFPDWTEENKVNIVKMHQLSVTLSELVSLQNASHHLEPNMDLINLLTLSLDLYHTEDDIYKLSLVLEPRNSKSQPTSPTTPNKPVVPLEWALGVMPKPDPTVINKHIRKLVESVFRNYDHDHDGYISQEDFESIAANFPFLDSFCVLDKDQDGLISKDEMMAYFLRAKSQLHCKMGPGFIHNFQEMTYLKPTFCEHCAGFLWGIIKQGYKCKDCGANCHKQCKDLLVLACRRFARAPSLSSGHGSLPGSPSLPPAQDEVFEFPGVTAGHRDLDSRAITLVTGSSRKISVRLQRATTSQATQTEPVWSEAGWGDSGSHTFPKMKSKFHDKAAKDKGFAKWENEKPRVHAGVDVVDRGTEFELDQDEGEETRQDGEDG

[4] = Ratio of Ki for human recombinant PKCalpha to RasGRP3
Summary of the method: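 Ki values for PKC alpha and RasGRP3 each come from [20-3H]PDBu displacement from the recombinant protein in the presence of phosphatidylserine, with IC50 fitted to the theoretical competition curve and converted to Ki. The ratio is Ki(PKC alpha)/Ki(RasGRP3).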

Row | SMILES | Ki [1] | logP [2] | Ki [3] | Ratio Ki [4]
1 | COc1ccc(C(=O)OCC2(CO)C/C(=C/c3ccc4ccccc4n3)C(=O)O2)cc1 (centres undefined) | 2940 nM | 3.16 | 1390 nM | 2
2 | CCCC(CCC)C(=O)OCC1(CO)C/C(=C\c2ccccn2)C(=O)O1 (centres undefined) | 86.3 nM | 2.9 | 0.72 nM | 119
3 | CN(C)c1ccc(C(=O)OCC2(CO)C/C(=C\c3ccc4ccccc4n3)C(=O)O2)cc1 (centres undefined) | 150 nM | 3.22 | 11 nM | 14
4 | CN(C)c1ccc(C(=O)OCC2(CO)C/C(=C\c3cnc4ccccc4c3)C(=O)O2)cc1 (centres undefined) | 755 nM | 3.22 | 137 nM | 6
5 | CC(C)CC(CC(=O)OCC1(CO)C/C(=C\c2ccccn2)C(=O)O1)CC(C)C (centres undefined) | 4.6 nM | 3.78 | 0.2 nM | –
6 | COc1ccc(C(=O)OCC2(CO)C/C(=C\c3ccc([N+](=O)[O-])cc3)C(=O)O2)cc1 (centres undefined) | 136 nM | – | 6.7 nM | 20
7 | COc1ccc(C(=O)OCC2(CO)C/C(=C/c3cnc4ccccc4c3)C(=O)O2)cc1 (centres undefined) | 5100 nM | 3.16 | 907 nM | 6
8 | COc1ccc(C(=O)OCC2(CO)C/C(=C/c3cccnc3)C(=O)O2)cc1 (centres undefined) | 21200 nM | 2.01 | 5500 nM | 4
9 | CN(C)c1ccc(C(=O)OCC2(CO)C/C(=C\c3ccncc3)C(=O)O2)cc1 (centres undefined) | 1110 nM | 2.07 | 54 nM | 19
10 | CCCC(CCC)C(=O)OCC1(CO)C/C(=C\c2cnc3ccccc3c2)C(=O)O1 (centres undefined) | 13.8 nM | 4.06 | 0.52 nM | 27
11 | CCCC(CCC)C(=O)OCC1(CO)C/C(=C\c2ccncc2)C(=O)O1 (centres undefined) | 627 nM | 2.9 | 13.8 nM | 45
12 | COc1ccc(C(=O)OCC2(CO)C/C(=C\c3ccccn3)C(=O)O2)cc1 (centres undefined) | 1130 nM | 2.01 | 35.8 nM | 32
13 | CCCC(CCC)C(=O)OCC1(CO)C/C(=C/c2cccnc2)C(=O)O1 (centres undefined) | 3270 nM | 2.9 | 670 nM | 5
14 | CCCC(CCC)C(=O)OCC1(CO)C/C(=C/c2ccncc2)C(=O)O1 (centres undefined) | 870 nM | 2.9 | 44 nM | 20
15 | CN(C)c1ccc(C(=O)OCC2(CO)C/C(=C\c3ccc([N+](=O)[O-])cc3)C(=O)O2)cc1 (centres undefined) | 343 nM | – | – | 90
16 | CN(C)c1ccc(C(=O)OCC2(CO)C/C(=C\c3cn(C)c4ccccc34)C(=O)O2)cc1 (centres undefined) | 174 nM | 3.22 | 3.7 nM | 47
17 | CN(C)c1ccc(C(=O)OCC2(CO)C/C(=C/c3ccncc3)C(=O)O2)cc1 (centres undefined) | 33200 nM | 2.07 | 2360 nM | 14
18 | COc1ccc(C(=O)OCC2(CO)C/C(=C\c3cccnc3)C(=O)O2)cc1 (centres undefined) | 810 nM | 2.01 | 81 nM | 10

Row | SMILES | Ki [1] | logP [2] | Ki [3] | Ratio Ki [4]
19 | CCCC(CCC)C(=O)OCC1(CO)C/C(=C\c2cn(C)c3ccccc23)C(=O)O1 (centres undefined) | 29.7 nM | 4.36 | 0.18 nM | 165
20 | COc1ccc(C(=O)OCC2(CO)C/C(=C/c3ccncc3)C(=O)O2)cc1 (centres undefined) | 25400 nM | 2.01 | 3660 nM | 7
21 | CN(C)c1ccc(C(=O)OCC2(CO)C/C(=C\c3ccccn3)C(=O)O2)cc1 (centres undefined) | 1020 nM | 2.07 | 23.8 nM | 43
22 | CCCC(CCC)C(=O)OCC1(CO)C/C(=C\c2cccnc2)C(=O)O1 (centres undefined) | 76 nM | 2.9 | 1.6 nM | 47
23 | COc1ccc(C(=O)OCC2(CO)C/C(=C\c3cnc4ccccc4c3)C(=O)O2)cc1 (centres undefined) | 144 nM | 3.16 | 17.4 nM | 8
24 | CC(C)CC(CC(=O)OCC1(CO)C/C(=C\c2cn(C)c3ccccc23)C(=O)O1)CC(C)C (centres undefined) | 14.8 nM | 5.24 | 0.7 nM | –
25 | CN(C)c1ccc(C(=O)OCC2(CO)C/C(=C/c3ccc4ccccc4n3)C(=O)O2)cc1 (centres undefined) | 15800 nM | 3.22 | 2040 nM | 8
26 | COc1ccc(C(=O)OCC2(CO)C/C(=C\c3cn(C)c4ccccc34)C(=O)O2)cc1 (centres undefined) | 212 nM | 3.46 | 3.3 nM | 64
27 | CCCC(CCC)C(=O)OCC1(CO)C/C(=C\c2ccc3ccccc3n2)C(=O)O1 (centres undefined) | 51.9 nM | 4.06 | 1.7 nM | 31
28 | COc1ccc(C(=O)OCC2(CO)C/C(=C/c3ccccn3)C(=O)O2)cc1 (centres undefined) | 27100 nM | 2.01 | 2470 nM | 11
29 | CCCC(CCC)C(=O)OCC1(CO)C/C(=C/c2ccccn2)C(=O)O1 (centres undefined) | 1370 nM | 2.9 | 83 nM | 16
30 | CN(C)c1ccc(C(=O)OCC2(CO)C/C(=C/c3cnc4ccccc4c3)C(=O)O2)cc1 (centres undefined) | 4880 nM | 3.22 | 1410 nM | 3
31 | CCCC(CCC)C(=O)OCC1(CO)C/C(=C/c2ccc3ccccc3n2)C(=O)O1 (centres undefined) | 78.8 nM | 4.06 | 4.6 nM | 17
32 | CCCC(CCC)C(=O)OCC1(CO)C/C(=C/c2cnc3ccccc3c2)C(=O)O1 (centres undefined) | 177 nM | 4.06 | 32.2 nM | 5
33 | CN(C)c1ccc(C(=O)OCC2(CO)C/C(=C\c3cccnc3)C(=O)O2)cc1 (centres undefined) | 790 nM | 2.07 | 59 nM | 13
34 | COc1ccc(C(=O)OCC2(CO)C/C(=C\c3ccncc3)C(=O)O2)cc1 (centres undefined) | 1450 nM | 2.01 | 54.2 nM | 27
35 | CN(C)c1ccc(C(=O)OCC2(CO)C/C(=C/c3cccnc3)C(=O)O2)cc1 (centres undefined) | 34100 nM | 2.07 | 1970 nM | 20
36 | COc1ccc(C(=O)OCC2(CO)C/C(=C\c3ccc4ccccc4n3)C(=O)O2)cc1 (centres undefined) | 132 nM | 3.16 | 8.2 nM | 16
